SKKanGAS inh – S. pyogenes SKKanGAS growth inhibitors in kanamycin, primary screen, streptokinase expression inhibitor project, SKKanGAS strain, BacTiter-Glo luminescence; 6 h; inhibition, % at 7.5 µM; actives 1.3% (n = 300,000);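 active = mean replicate score, as percent of positive control median, at least 50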;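 also: strain carries kanamycin resistance gene driven by streptokinase promoter and grows in 40 µg/ml kanamycin; loss of luminescence reflects streptokinase promoter inhibition or plain growth inhibition; 0% = median of DMSO wells and 100% = positive control at its reference dose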
CSC inhib – cancer stem cell viability inhibitors, primary screen, luminescence; AID 2717, 2010; cancer stem cell-like cells viability; actives 1.1% (n = 300,000); inhibition, % at 7.5 µM; in the data active = inhibition above about 75%; tested in HMLE shEcad cells
aSyn UTR inh – MLPCN primary screen, SNCA 5' untranslated region; alpha-synuclein 5'UTR reporter, inhibitor activity; actives 0.82% (n = 300,000); inhibition, % (tested at 7.5 µM); in the data active = inhibition above about 60%;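 also: H4 neuroglioblastoma cells stably carrying SNCA 5'UTR luciferase fusion; 0% = DMSO wells and 100% = positive control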
T cruzi inh – inhibitors of intracellular T. cruzi growth, primary screen, luminescence, NIH3T3 host cells. inhibition, % (test concentration not listed). T. cruzi beta-gal in NIH3T3, 90 h. actives 1.4% (n = 300,000);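 active = mean inhibition across valid replicates above about 55%, limit read from the data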;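 also: signal also drops with host cell toxicity which is not excluded here; 0% = plate median of DMSO wells and 100% = zero luminescence signal; higher percent means less beta-gal luminescence so fewer parasites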
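Assay system: NIH/3T3 host cells with β-galactosidase reporter T. cruzi; input: 5,000 host fibroblasts per well; compound: single 50 nL compound addition per well in DMSO; timing: ≥90 h infection period, 3 h prior cell attachment; measured by: GalScreen β-gal luminescence, detergent lysis, 60 min; evaluation: percent inhibition of parasite-derived β-gal signal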
Mdm2-MdmX inh – inhibitors of human Mdm2-MdmX association, primary screen, cell-based, luminescence, split luciferase, SaOS-2, uHTS; Protein Mdm4 (Homo sapiens) + E3 ubiquitin-protein ligase Mdm2 (Homo sapiens), …; SaOS-2 split-luciferase Mdm2/MdmX complementation; inhibition, % at 8 µM; actives 3% (n = 330,000); AID 485346, 2010;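 active = inhibition of at least 50% at 8 µM in the primary screen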
Mdm2 MdmX conf – Mdm2-MdmX complex disruptors, retested hits, confirmation, luminescence, single concentration | shares compounds with Mdm2-MdmX inh | Mdm2-MdmX binding, luminescent assay | inhibition, % at 8 µM | actives 55% (n = 10,000); in the data active = inhibition above about 40%
FLuc counter – full-length luciferase signal inhibition, confirmation, counter-screen for Mdm2/MdmX interaction inhibitor project, cell-based, single concentration, SaOS-2. shares compounds with Mdm2-MdmX inh. SaOS-2 full-length luciferase counterscreen, luminescence. inhibition, % at 8 µM. actives 77% (n = 6,200). AID 504607, 2011;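 active = mean inhibition at 8 µM reaching about 37%, which flags the compound as non-specific, limit read from the data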;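 also: p53-null SaOS-2 cells with luciferase driven by a doxycycline-inducible promoter; compound on cells about two nights before reading with doxycycline added after day one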
An asterisk follows results filed as active; x = no result shown. A selection: hits, their analogues and other compounds. The true share with any hit is near 5.4%.

SMILES	SKKanGAS inh	CSC inhib	aSyn UTR inh	T cruzi inh	Mdm2-MdmX inh	Mdm2 MdmX conf	FLuc counter
CCN(CC)CCCCNc1ncc2cc(-c3cc(OC)cc(OC)c3)c(NC(=O)NC(C)(C)C)nc2n1	0.2	-3.7	59.4	43.5	94.1*	88.5*	20.2
CCc1ccc(NC(=O)C2=CC(c3cccs3)=NS(=O)(=O)N2C)cc1	0.7	-2.5	32.6	15.9	71.6*	57.4*	44.2*
C#CCOCCOCCOCCNc1nc(N2CCN(C(=O)CCCCCCCCCCNC(=O)[C@H](CCCCN)n3cc(CCO)nn3)CC2)nc(N2CCN(C(=O)CCCCCCCCCCNC(=O)[C@@H]([C@H](C)O)n3cc(C)nn3)CC2)n1	x	-0.9	x	x	-0.5	x	x
Cc1cc(/C=c2/sc3nc4ccccc4n3c2=O)c(C)n1-c1ccccn1	21.2	25.5	87.9*	4.1	68.6*	94.3*	13.8
O=C(CN1CCN(C(=O)C2CCN(C(=O)/C=C/c3ccccc3)CC2)CC1)Nc1ccccc1Cl	x	x	x	x	19.0	x	x
CN(C)S(=O)(=O)c1cccc(NC(=O)CSc2cccc3cccnc23)c1	15.4	84.1*	16.0	60.2*	97.5*	48.7*	17.4
O=c1cc(O)c2sc(Nc3ccc(F)c(Cl)c3)nc2[nH]1	17.2	x	-5.3	-7.6	60.2*	45.4*	63.5*
CCOC(=O)c1sc(NC(=O)c2cc(-c3ccccc3)nc3ccccc23)c(C#N)c1C	32.4	52.7	35.1	x	94.1*	90.6*	47.1*
CCOC(=O)N1CCN(C(=O)c2ccc(Cn3c(=S)[nH]c4cc(OCC)c(OCC)cc4c3=O)cc2)CC1	12.7	7.6	34.5	-9.7	54.2*	30.6	x
CCOC(=O)[C@H]1[C@H]2COc3ccc(C)cc3[C@@H]2N2C(=O)c3cc(Cl)ccc3NC(=O)[C@@]12C	x	16.4	x	x	20.9	x	x
CC(C)(C)C(=O)N1CCN(c2ccc(NC(=O)c3ccc([N+](=O)[O-])o3)cc2)CC1	-0.9	1.2	28.7	18.3	53.6*	45.5*	30.5
Cc1cc(-c2ccccc2)nc(N2CCN(c3ccccn3)CC2)n1	-8.3	0.7	2.6	4.9	59.1*	23.8	x
Cc1nc2cc(-c3ccccc3)sc2c(=O)n1N	63.0*	13.2	110.7*	4.0	62.3*	55.6*	30.0
CC(=O)NC(c1ccc(C(C)C)cc1)c1c(O)ccc2ccccc12 (stereo not given)	5.1	2.3	16.9	10.5	-4.8	x	x
COC(=O)[C@]1(C)N[C@H](CN(C)S(=O)(=O)c2ccc(C(F)(F)F)cc2)[C@@H]2C(=O)N(C)C(=O)[C@@H]21	x	x	x	x	12.6	x	x
O=C(CSc1nnc(-c2ccc(F)cc2)n1CC1CCCO1)NCc1ccco1 (stereo not given)	-2.7	-9.5	8.8	-4.7	22.6	x	x
CCCC(=O)NCCc1nc2cc([N+](=O)[O-])ccc2n1C	-0.9	-4.6	-3.1	2.7	16.3	x	x
O=C(NCCNC(=O)C(c1ccccc1)c1ccccc1)c1ccco1	-5.7	-2.1	8.7	-18.5	12.7	x	x
O=C(Nc1ccc(N2CCN(Cc3ccccc3F)CC2)cc1)c1ccc([N+](=O)[O-])o1	4.5	103.0*	104.7*	22.0	80.7*	68.5*	16.3
COc1ccc2c(c1)OC[C@H]1[C@H]2N2C(=O)CNC(=O)[C@@]2(C)[C@H]1c1ccccc1	x	-10.2	x	x	-23.4	x	x
Cc1ccc(NC(=O)CCCN2C(=O)/C(=C/C=C/c3ccccc3)SC2=S)cc1	2.0	12.9	-20.3	2.9	56.7*	40.9*	47.0*
CCc1ccc(-c2csc(-c3c[nH]c4ccccc34)n2)cc1	-12.8	59.3	-307.9	-15.8	-213.6	x	x
COC(=O)c1sc(N)c(C(=O)OC)c1COC(=O)[C@@H](NS(=O)(=O)c1cccc(Cl)c1)C(C)C	11.4	16.1	13.0	3.6	54.5*	27.7	x
COC(=O)c1ccsc1NC(=O)CN1CCN(Cc2ccc3c(c2)OCO3)CC1	-0.2	-8.8	13.6	36.1	4.8	x	x
N=c1ccn(Cc2ccc(F)cc2)cc1	-0.1	-3.2	3.8	-21.4	11.1	x	x
SMILES	SKKanGAS inh	CSC inhib	aSyn UTR inh	T cruzi inh	Mdm2-MdmX inh	Mdm2 MdmX conf	FLuc counter
CC(=O)c1sc(-c2ccc(F)cc2)cc1NS(=O)(=O)c1ccc(C)cc1	3.5	1.3	18.1	-11.4	33.8	x	x
CCN(CC)c1ccc(C(=O)NNC(=O)CNC(=O)c2ccco2)cc1	x	x	x	x	1.7	x	x
Clc1ccc2c(N/N=C/c3ccccc3Br)ccnc2c1	2.6	49.9	28.6	55.5*	100.5*	81.8*	52.2*
CCCCCCN(C(=O)CCCCCN1C(=O)NC(c2ccc(C(C)(C)C)cc2)C(C(=O)OCc2ccccc2)=C1C)C(C(=O)NCCCC)c1ccc(OCC(=O)OC)c(C(=O)OC)c1 (stereo not given)	26.7	x	2.3	22.5	77.0*	4.8	x
O=C(C[n+]1cc(-c2ccc(Cl)cc2)n2c1CCC2)N1c2ccccc2Sc2ccccc21	-22.7	-4.9	-12.7	45.9	17.8	x	x
CCC(Sc1nc2cc3c(cc2c(=O)n1Cc1ccco1)OCO3)C(=O)Nc1ccccc1OC (stereo not given)	13.4	4.4	45.7	35.4	61.1*	44.4*	80.4*
O=S(=O)(c1ccc(Cl)cc1)N1CCN=C1SCc1cccc(Cl)c1	-14.4	-8.1	-5.6	6.5	-23.3	x	x
O=C(Nc1ccc(Cl)cc1)/C(=C/c1cccc(O)c1)c1nc2ccccc2s1	16.4	-8.3	-7.8	30.1	100.2*	100.2*	51.2*
CC1CCCCC12NC(=O)N(CC(=O)OCC(=O)N(C)C1CCCCC1)C2=O (stereo not given)	x	x	x	x	4.6	x	x
Cc1c(CCC(=O)NCC(=O)NCC(=O)O)c(=O)oc2cc3oc4c(c3cc12)CCCC4	2.6	-0.3	-3.3	-11.2	0.0	x	x
O=C(Nc1nc2c(Br)cc(Br)cc2c(=O)s1)C1CCC1	11.4	55.2	3.6	-10.5	9.0	x	x
COCCn1c(C)nnc1SCC(=O)NNC(=O)c1ccc(Cl)cc1	-2.1	-6.1	11.6	1.8	8.5	x	x
Cc1cc2c(=O)n(Cc3ccco3)c(SCC(=O)N3CCCc4ccccc43)nc2s1	58.1*	16.8	30.1	24.4	56.9*	20.8	x
Cc1ccccc1-n1nc(CSc2nc3ccccc3[nH]2)c(-c2ccccc2)c1N	-7.9	23.4	8.4	10.8	-1.3	x	x
CSc1nc2ccc(NC(=O)c3ccccn3)cc2s1	1.7	45.8	19.6	-18.8	-100.9	x	x
O=C(CNC(=O)c1ccc2c(c1)OCO2)N/N=C/c1cccc([N+](=O)[O-])c1	x	0.0	-8.0	8.2	-15.6	x	x
